Measured values taken from ChEMBL document CHEMBL5143669, “Stapled peptides as scaffolds for developing radiotracers for intracellular targets: Preliminary evaluation of a radioiodinated MDM2-binding stapled peptide in the SJSA-1 osteosarcoma model” (Bioorg Med Chem Lett, 2022).

Key:
[1] = Stability in human serum assessed as intact peptide level at 37 degC incubated for 72 hrs by RP-HPLC analysis; assay type: ADME, cell-free; details: read-out: Drug uptake
Summary of the method: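 125I-labeled peptide was incubated in human serum at 37 °C for up to 72 h. Aliquots were run by RP-HPLC (RP-18 column, ethanol/0.05 M sodium acetate pH 5.5 gradient, 1 mL/min), and intact peptide was expressed as percentage of injected activity.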

[2] = Biodistribution in Stomach of athymic mouse xenografted with human SJSA-1 cells at 166.5 kBq, iv after 30 mins by automated gamma counting method; assay type: ADME, organism-based; details: in vivo, 0.5 h
Summary of the method: (§1)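 Athymic mice bearing flank SJSA-1 xenografts received 125I-SIB-labeled peptide (166.5 kBq, 100 μL) by tail vein; groups of five per time point. Tumor, blood and organs were taken at 0.5–24 h and counted by gamma counter; values expressed as %ID/g.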

[3] = Biodistribution in Muscle of athymic mouse xenografted with human SJSA-1 cells at 166.5 kBq, iv after 30 mins by automated gamma counting method; assay type: ADME, organism-based, Muscle tissue; details: in vivo, 0.5 h
Summary of the method: (§2)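 125I-labeled peptide (166.5 kBq in 100 μL) was injected via tail vein into athymic mice bearing flank SJSA-1 xenografts, n = 5 per time point. Tumors, blood and major organs were gamma-counted at 0.5, 2, 6 and 24 h post-injection. Values are %ID/g.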

[4] = Biodistribution in Heart of athymic mouse xenografted with human SJSA-1 cells at 166.5 kBq, iv after 6 hrs by automated gamma counting method; assay type: ADME, organism-based; details: in vivo; summary of the method: as §2
[5] = Biodistribution in Stomach of athymic mouse xenografted with human SJSA-1 cells at 166.5 kBq, iv after 6 hrs by automated gamma counting method; assay type: ADME, organism-based; details: in vivo; summary of the method: as §1
[6] = Biodistribution in Tumor of athymic mouse xenografted with human SJSA-1 cells at 166.5 kBq, iv after 6 hrs by automated gamma counting method; assay type: ADME, organism-based, Neoplasm; details: in vivo; summary of the method: as §1
[7] = Biodistribution in Skin of athymic mouse xenografted with human SJSA-1 cells at 166.5 kBq, iv after 24 hrs by automated gamma counting method; assay type: ADME, organism-based, Skin of body; details: in vivo; summary of the method: as §2

`CC(=O)NC(CCCCNC(=O)c1cccc([125I])c1)C(=O)NCCCCCC(=O)N[C@H](C(=O)N[C@@H](CO)C(=O)N[C@@H](Cc1ccccc1)C(=O)N[C@@]1(C)CCCCCC/C=C/CCC[C@@](C)(C(=O)N[C@@H](CCC(=O)O)C(=O)N[C@@H](CC(N)=O)C(=O)N[C@@H](Cc2ccccc2)C(N)=O)NC(=O)[C@H](CC(C)C)NC(=O)[C@H](CC(C)C)NC(=O)[C@H](C)NC(=O)[C@H](Cc2c[nH]c3ccccc23)NC(=O)[C@H](Cc2ccc(O)cc2)NC(=O)[C@H](CCC(=O)O)NC1=O)[C@@H](C)O` (some centres not stated) gave a remaining at 72 h [1] of 96%, a Drug uptake [2] of 0.34 % ID/g and a Drug uptake [3] of 0.16 % ID/g. The Drug uptake [4] was 2.14 % ID/g, the Drug uptake [5] was 1.9 % ID/g and the Drug uptake [6] was 2.11 % ID/g. The Drug uptake [7] was 0.52 % ID/g.
